# In ChEMBL document CHEMBL4020823, “Highly Selective, Potent, and Oral mTOR Inhibitor for Treatment of Cancer as Autophagy Inducer” (J Med Chem, 2018):
# Calls of active or inactive are those of the source. The calls are words filed in the database; no cut-off is given here.
# Experiments:
# [1] = target: PI3K p110 delta/p85 alpha (Mus musculus) (UniProt P26450+O35904); assay: Inhibition of full length recombinant mouse PI3K p110delta/p85alpha at 1 uM relative to control; assay type: protein-complex assay
# In short: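 Eurofins KinaseProfiler panel with compound at a single 1 μM concentration. ATP at the Km of each kinase. Result is % inhibition, mean of two independent experiments.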
# T47D = assay: Induction of autophagy in human T47D cells assessed as increase in LC3-2 puncta level at 0.25 to 0.5 uM after 48 hrs by immunofluorescence staining based microscopic analysis; assay type: functional, cell-based
# In short: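 Cells seeded on glass coverslips in complete 1640 or DMEM and incubated with inhibitors at different concentrations for 48 h. Fixed in 4% paraformaldehyde, permeabilized with 0.15% Triton X-100, blocked in 4% BSA/PBS for 1 h at room temperature. Anti-LC3B (1:200) overnight, then FITC-conjugated secondary, DAPI nuclear stain. LC3B-II puncta viewed by fluorescence microscopy.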
smiles,measurement,setting,value
N#CCN1CCC(n2c(=O)cnc3cnc4ccc(-c5ccc(N)nc5)cc4c32)CC1,inhibition,[1],4%
same,Activity,T47D,Active
